According to ChEMBL document CHEMBL1131510, “An endogenous sleep-inducing compound is a novel competitive inhibitor of fatty acid amide hydrolase” (Bioorg Med Chem Lett, 1998):

Legend:
[1] = target: T1, Fatty-acid amide hydrolase 1 (Homo sapiens, UniProt O00519); test: Concentration required to inhibit Fatty-acid amide hydrolase (FAAH) at pH 7.0
T1 sequence (O00519 whole entry): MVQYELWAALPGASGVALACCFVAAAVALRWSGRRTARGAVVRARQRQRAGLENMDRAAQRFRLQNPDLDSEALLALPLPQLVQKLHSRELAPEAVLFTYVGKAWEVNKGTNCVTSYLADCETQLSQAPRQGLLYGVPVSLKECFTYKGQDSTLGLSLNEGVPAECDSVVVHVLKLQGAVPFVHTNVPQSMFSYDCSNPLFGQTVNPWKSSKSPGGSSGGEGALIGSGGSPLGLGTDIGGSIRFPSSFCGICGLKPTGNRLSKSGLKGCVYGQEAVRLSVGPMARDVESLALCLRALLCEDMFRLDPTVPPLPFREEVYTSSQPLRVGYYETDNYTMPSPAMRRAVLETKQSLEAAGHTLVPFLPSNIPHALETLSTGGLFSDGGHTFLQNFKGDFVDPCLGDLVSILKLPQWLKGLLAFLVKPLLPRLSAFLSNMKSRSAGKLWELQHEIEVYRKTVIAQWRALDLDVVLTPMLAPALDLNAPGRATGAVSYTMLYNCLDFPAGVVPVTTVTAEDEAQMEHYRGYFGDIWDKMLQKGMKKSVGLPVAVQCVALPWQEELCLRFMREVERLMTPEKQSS
In short: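 FAAH from solubilized liver plasma membrane extract, assayed at 20-22 °C at pH 7.0. Per the general assay footnote, the reaction buffer contained Tris, EDTA, glycerol and Triton X-100. Read-out was ¹⁴C-oleamide hydrolysis to oleic acid, followed by extraction, TLC separation and scintillation counting. Reaction time courses ran 10 min to 1 h. Only IC50 values are reported at this pH.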

[2] = target: T1, Fatty-acid amide hydrolase 1; test: Inhibitory concentration against Fatty-acid amide hydrolase (FAAH) at pH 9.0
In short: (§1)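 Hydrolysis of ¹⁴C-oleamide to oleic acid was followed over 30 s to 15 min. Product was extracted, separated by TLC and quantified by scintillation counting.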

[3] = target: T1, Fatty-acid amide hydrolase 1; test: Compound was tested for inhibitory potency against Fatty-acid amide hydrolase (FAAH) at pH 9.0; in short: as §1
[4] = Acid dissociation constant value for the compound was determined; type: ADME
[5] = target: T1, Fatty-acid amide hydrolase 1; test: Concentration required to inhibit fatty acid amide hydrolase (FAAH) at pH 7.0
In short: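 Performed at pH 7.0 with solubilized liver plasma membrane extract as the FAAH source. ¹⁴C-oleamide breakdown to oleic acid was measured by extraction, TLC separation and scintillation counting. Reaction progress was monitored from 10 min to 1 h, and only IC50 values were derived.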

## CCCCCCCOC(=O)CC(=O)CBr
[1]
  IC50: 2.1 µM
[2]
  IC50: 1.5 µM
[3]
  Ki: 0.55 µM

## CCCCCC[C@@H](C)OC(=O)CC(=O)CCC
[2]
  IC50: > 100 µM

## CCCCCCCCC(=O)CC(C)=O
[4]
  pKa: 9
[2]
  IC50: > 100 µM

## CCCCCC[C@H](C)OC(=O)CC(=O)CBr
[2]
  IC50: 4 µM
[3]
  Ki: 1.1 µM

## CCCCCCCC/C=C\CCCCCCCC(=O)CBr
[2]
  IC50: 1 µM
[5]
  IC50: 5.3 µM
[3]
  Ki: 0.39 µM

## CCCCCC[C@H](C)OC(=O)CC(C)=O
[4]
  pKa: 10.5
[2]
  IC50: > 100 µM

## CCCCCC[C@@H](C)OC(=O)CC(=O)CCl
[2]
  IC50: 2.9 µM
[5]
  IC50: 0.7 µM
[3]
  Ki: 1.1 µM

## CCCCCC[C@@H](C)OC(=O)CC(=O)CBr
[4]
  pKa: 8.5
[1]
  IC50: 3.1 µM
[2]
  IC50: 2.6 µM
[3]
  Ki: 0.8 µM

## CCCCCC[C@@H](C)OC(=O)CC(=O)CC
[2]
  IC50: > 100 µM

## CCCCCCCC/C=C\CCCCOC(=O)CC(=O)CBr
[2]
  IC50: 0.6 µM
[5]
  IC50: 2.5 µM
[3]
  Ki: 0.19 µM

## CCCCCC[C@@H](C)OC(=O)CC(O)CBr (stereo partly drawn)
[2]
  IC50: > 100 µM

## CCCCCCCC/C=C\CCCCCCCC(=O)C(F)(F)F
[2]
  IC50: 0.6 µM
[5]
  IC50: 9.9 µM
[3]
  Ki: 0.25 µM
